Measured values published in ChEMBL document CHEMBL1149633, “Protection from endotoxic shock by EVK-203, a novel alkylpolyamine sequestrant of lipopolysaccharide” (Bioorg Med Chem, 2007).
One block for each compound: values may come before it. The source made the active and inactive calls. The rule behind the calls is not given here.

How the values were obtained:
Mus musculus [1] = organism: Mus musculus; experiment: Prevention of LPS-induced lethality in D-galactosamine-primed CF1 mouse model of lethal endotoxic shock; type: functional, organism-based
[2] = target: T1, MAP kinase p38 (Homo sapiens) (UniProt O15264+Q15759+Q16539+P53778); experiment: Inhibition of p38MAPK phosphorylation in LPS-induced human whole blood neutrophils; type: tissue-based
[3] = target: T1, MAP kinase p38 (Homo sapiens); experiment: Inhibition of TNFalpha induced p38MAPK phosphorylation in human whole blood neutrophils; type: tissue-based
[4] = target: T1, MAP kinase p38 (Homo sapiens); experiment: Inhibition of p38MAPK phosphorylation in TNF-alpha-induced human whole blood neutrophils; type: protein assay
[5] = Binding affinity to LPS by BODIPY-TR-cadaverine displacement assay
Procedure, shortened: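 Fluorescence displacement of BODIPY-TR-cadaverine (5 μM) bound to E. coli O111:B4 smooth LPS (50 μg/ml), both in the mixture added to the wells. Compound serially diluted two-fold in 50 mM Tris pH 7.4 […], quadruplicates. Ex 580/em 620 nm at 25 °C. ED50 is the dose that displaces 50% of bound probe, taken from a four-parameter logistic fit.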

HEK293 = experiment: Inhibition of LPS-induced NF-kappaB induction in HEK293 cells co-transfected with TLR4, CD14 and MD2; type: functional, cell-based; settings: Homo sapiens
Procedure, shortened: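 HEK293 cells stably expressing TLR4, CD14, MD2 and an NF-κB/AP-1-driven secreted alkaline phosphatase reporter. Plated at ~10^5 cells/ml and grown to confluency. Stimulated with 10 ng/ml E. coli O111:B4 LPS plus serially diluted compound, then incubated overnight. seAP in the supernatant was read by chromogen at 620 nm.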

Blood [6] = experiment: Inhibition of LPS-induced IL6 production in human whole blood; type: functional, tissue-based
Procedure, shortened: (§1)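 EDTA-anticoagulated fresh whole blood from healthy human volunteers, mixed with an equal volume of 20 ng/ml E. coli O111:B4 LPS. Graded compound, diluted in saline, added at the same time. Incubated 4 h. TNF-α, IL-6 and IL-8 were quantified by multiplexed flow-cytometric bead array against recombinant standard curves.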

Blood [7] = experiment: Inhibition of LPS-induced IL8 production in human whole blood; type: functional, tissue-based; procedure, shortened: as §1
J774.A1 = experiment: Inhibition of nitric oxide production in LPS-stimulated mouse J774A.1 cells; type: functional, cell-based
Procedure, shortened: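 J774A.1 cells in RPMI-1640 with 10% FBS and 200 μg/ml L-arginine, 37 °C, 5% CO2. Plated at ~10^5 cells/ml, grown to confluency, then given 10 ng/ml E. coli O111:B4 LPS together with serially diluted compound for 16 h. Nitrite measured with Griess reagent (15 min, RT, dark) at 535 nm against a sodium nitrite standard curve.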

Blood [8] = experiment: Inhibition of LPS-induced TNFalpha production in human whole blood; type: functional, tissue-based; procedure, shortened: as §1
Mus musculus [9] = organism: Mus musculus; experiment: Prevention of TNFalpha induced lethality in CF1 mouse; type: functional, organism-based
Procedure, shortened: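 Mice were challenged with 100 ng/animal of recombinant murine TNF-α, and lethality was assessed.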

Mus musculus [10] = experiment: Toxicity in mouse at 40 mg/kg, sc after 5 days; type: organism-based; design: dose 40 mg/kg, route subcutaneous; settings: in vivo, 120 h
Procedure, shortened: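 Female CF-1 mice were given 40 mg/kg s.c. in the lower flank daily for 5 days (200 mg/kg total), in 0.2 ml isotonic saline with human serum albumin at 66 mg/ml. They were monitored for external signs, and nephro- and hepatotoxicity were assessed by clinical chemistry on Day 6.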

Mus musculus [11] = experiment: Prevention of LPS-induced lethality in D-galactosamine-primed CF1 mouse model of lethal endotoxic shock at 8 mg/kg, sc administered concurrently to LPS administration; type: functional, organism-based; design: dose 8 mg/kg
Procedure, shortened: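 D-galactosamine-sensitized female CF-1 mice received 8 mg/kg s.c. at different times before or after i.p. LPS (200 ng/animal, 2× LD100, given at 0 h), including concurrent dosing. Survival recorded.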

Mus musculus [12] = experiment: Inhibition of LPS-induced plasma IL6 level in sc dosed mouse pretreated 1 hr before LPS challenge by CBA assay; type: functional, organism-based
Procedure, shortened: (§2)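 Female outbred CF-1 mice (9–11 weeks, 22–28 g), 5 per group. Graded compound or vehicle given s.c. at −1 h, then 200 ng LPS in saline i.p. at 0 h. Terminal cardiac-puncture blood taken under halothane at 1, 2 and 3 h. Plasma cytokines measured by mouse inflammation bead array.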

Mus musculus [13] = experiment: Inhibition of LPS-induced plasma TNFalpha level in sc dosed mouse pretreated 1 hr before LPS challenge by CBA assay; type: functional, organism-based; procedure, shortened: as §2
Mus musculus [14] = experiment: Inhibition of LPS-induced plasma MCP1 level in sc dosed mouse pretreated 1 hr before LPS challenge by CBA assay; type: functional, organism-based; procedure, shortened: as §2

T1 sequence (P53778 whole entry, looked up, chain 1 of 4): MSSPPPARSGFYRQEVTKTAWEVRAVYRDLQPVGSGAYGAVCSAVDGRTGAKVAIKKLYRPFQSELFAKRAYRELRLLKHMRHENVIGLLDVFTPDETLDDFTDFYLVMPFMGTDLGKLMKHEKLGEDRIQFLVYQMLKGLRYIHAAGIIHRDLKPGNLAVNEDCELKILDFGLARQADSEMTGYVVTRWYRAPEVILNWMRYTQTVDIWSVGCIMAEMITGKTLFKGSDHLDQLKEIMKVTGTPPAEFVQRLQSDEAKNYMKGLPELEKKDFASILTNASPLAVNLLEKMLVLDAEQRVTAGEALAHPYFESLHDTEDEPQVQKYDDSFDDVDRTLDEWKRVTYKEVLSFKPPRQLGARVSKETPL
T1 sequence (Q16539 whole entry, looked up, chain 2 of 4): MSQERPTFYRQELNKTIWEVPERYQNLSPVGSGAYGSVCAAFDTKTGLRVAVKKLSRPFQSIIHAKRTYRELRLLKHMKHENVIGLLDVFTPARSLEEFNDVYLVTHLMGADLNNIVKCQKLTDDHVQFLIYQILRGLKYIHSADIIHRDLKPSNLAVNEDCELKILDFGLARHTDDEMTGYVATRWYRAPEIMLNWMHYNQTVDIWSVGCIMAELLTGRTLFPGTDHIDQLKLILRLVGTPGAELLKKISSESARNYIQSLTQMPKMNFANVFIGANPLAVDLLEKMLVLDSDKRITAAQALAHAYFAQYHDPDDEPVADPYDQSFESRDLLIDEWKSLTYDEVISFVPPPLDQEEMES
T1 sequence (Q15759 whole entry, looked up, chain 3 of 4): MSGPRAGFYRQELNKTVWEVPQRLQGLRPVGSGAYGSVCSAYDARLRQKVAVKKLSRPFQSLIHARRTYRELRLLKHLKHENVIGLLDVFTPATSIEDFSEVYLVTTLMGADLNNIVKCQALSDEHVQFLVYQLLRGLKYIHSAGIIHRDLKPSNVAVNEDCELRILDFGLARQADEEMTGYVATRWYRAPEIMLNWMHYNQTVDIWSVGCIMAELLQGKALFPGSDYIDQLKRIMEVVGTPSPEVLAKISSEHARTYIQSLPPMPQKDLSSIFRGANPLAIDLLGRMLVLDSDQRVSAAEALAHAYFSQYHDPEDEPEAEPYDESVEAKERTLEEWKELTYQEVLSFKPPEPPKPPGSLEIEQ
T1 sequence (O15264 whole entry, looked up, chain 4 of 4): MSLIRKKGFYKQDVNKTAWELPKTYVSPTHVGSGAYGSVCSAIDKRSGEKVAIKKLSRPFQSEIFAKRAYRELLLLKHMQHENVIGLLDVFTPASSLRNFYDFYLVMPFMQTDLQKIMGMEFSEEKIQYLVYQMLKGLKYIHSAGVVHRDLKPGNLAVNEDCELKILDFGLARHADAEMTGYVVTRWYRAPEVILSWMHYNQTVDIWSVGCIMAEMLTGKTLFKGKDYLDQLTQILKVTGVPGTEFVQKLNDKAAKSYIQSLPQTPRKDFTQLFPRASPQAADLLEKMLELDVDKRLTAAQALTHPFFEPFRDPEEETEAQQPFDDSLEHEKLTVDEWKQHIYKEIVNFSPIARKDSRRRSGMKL

Activity [2]: Dose-dependent effect
Activity [3]: inactive
Activity [4]: inactive
ED50 [5]: 1.22 µM
Compound: POLYMYXIN B [listing 1 of 2 here]
Activity (Mus musculus [1]): Active

Compound: CCCCCCCCCCCCCCCC(CCCCCCCCCCCCCCC)NCCCNCCCNCCCCNCCCNCCCNC(CCCCCCCCCCCCCCC)CCCCCCCCCCCCCCC
IC50 (HEK293): 21 µM

Compound: CCCCCCCCCCCCCCC/C=C(/CCCCCCCCCCCCCC)CNCCCNCCCNCCCCNCCCNCCCNC/C(=C\CCCCCCCCCCCCCCC)CCCCCCCCCCCCCC
IC50 (HEK293): 22 µM

Compound: CCCCCCCCCCCCCCCCN(CCCCCCCCCCCCCCCC)CCCNCCCNCCCCNCCCN
IC50 (HEK293): 2.7 µM

Compound: CCCCCCCCCCCCCCCC(CCCCCCCCCCCCCCC)NCCCNCCCNCCCCNCCCN
IC50 (HEK293): 2.7 µM

Compound: CCCCCCCCCCCCCCCCC(CCCCCCCCCCCCCC)CNCCCNCCCNCCCCNCCCN (stereo not given)
IC50 (HEK293): 2.6 µM

IC50 (Blood [6]): 11 µM
IC50 (Blood [7]): 16.4 µM
IC50 (J774.A1; j774.a1): 1.79 µM
IC50 (Blood [8]): 14.2 µM
Compound: POLYMYXIN B [listing 2 of 2 here]

IC50 (Blood [6]; Homo sapiens, Blood): 4 µM
IC50 (Blood [7]; Homo sapiens, Blood): 3.08 µM
Activity [2]: Dose-dependent effect
Activity [3]: inactive
Activity [4]: inactive
ED50 [5]: 3.14 µM
IC50 (J774.A1; Mus musculus, J774.A1): 2.22 µM
IC50 (Blood [8]; Homo sapiens, Blood): 3.85 µM
Compound: CCCCCCCCCCCCCCC/C=C(/CCCCCCCCCCCCCC)CNCCCNCCCNCCCCNCCCN
Activity (Mus musculus [1]): Active
Activity (Mus musculus [9]): inactive
Activity (Mus musculus [10]): Non-toxic
Activity (Mus musculus [11]): Active
Activity (Mus musculus [12]): Dose-dependent effect
Activity (Mus musculus [13]): Dose-dependent effect
Activity (Mus musculus [14]): Dose-dependent effect
IC50 (HEK293): 2.9 µM
